Only some compounds are listed: those with a hit (about 2.2% of all), similar ones and a draw of the others.
Yeast superoxide: yeast age-related superoxide inhibition as caloric restriction mimetic | superoxide response (% of plate mean), % at 10 µM | S. cerevisiae aged cells, superoxide DHE fluorescence; active compounds read low | hit rate 0.18% among 330,000;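 active = superoxide response under a set limit, about three screen SD below normal, cut at about 65% in these data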;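 also: yeast aged for seven days with compound at 30 °C before DHE staining; 100% = average MFI of all compound-treated wells on the plate with controls excluded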
rRNA inh HTS: selective bacterial rRNA inhibition in E. coli; GFP signal change (wild-type ribosome), % (test concentration not listed); hit rate 1.6% among 350,000; E. coli WT GFP vs humanized-ribosome RFP mutants, fluorescence, 24 h; active compounds read low; DMSO median 0, no signal -100;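 active = significant combined selectivity score with lowered wild-type GFP, culture density cut under 30%, mutant RFP and density less affected; inactive = any of these conditions unmet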
PglD inh: PglD (C. jejuni) enzyme inhibition. purified PglD enzyme, DTNB colorimetric CoA detection. hit rate 0.098% among 360,000. inhibition, % at 12.5 µM. AID 602405; in the data active = inhibition above about 16%, passing the limit was not always enough
Cneo AK release: Cryptococcus neoformans lysis via adenylate kinase release. C. neoformans lysis, adenylate kinase release luminescence, 4 h; normalised: neutral wells 0, clomiphene wells 100. hit rate 0.2% among 360,000. AID 651654. lysis activity, % at 15 µM;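 active = mean lysis activity across replicates of at least 80%, whatever share of replicates individually reach that level; inactive = mean lysis activity below 80%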
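read-out = cell lysis signal | test system = log-phase Cryptococcus neoformans yeast cells | input = cells at 5 × 10^6 per mL | medium = fresh YPD growth medium | signal = luminescent adenylate kinase detection reagent | timing = 4 h at 37 °C static, read 1 h later | dosing = single dose | controls = Clomiphene as positive lysis control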
Mot1-301 SUMO: inhibitors of SUMOylation pathway: yeast Mot1-301 growth rescue; S. cerevisiae Mot1-301 growth rescue, ATP luminescence, 38.5C; percent above DMSO median, 100 means doubled; growth rescue, % at 18.8 µM; hit rate 1% among 320,000;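 active = every valid replicate shows activation above 250% relative to neutral control wells; inactive = the rest, any valid replicate at or below 250%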;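 also: OY570 slx delta 5 strain wells were the positive control but not used for scaling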
* = called active by the depositor.

COC(=O)N/N=C/c1ccc(OS(=O)(=O)c2ccc(C)cc2)c(OC)c1 was read as Yeast superoxide 89.8, rRNA inh HTS -28.4* and Mot1-301 SUMO -4.2.
COc1ccc(NC(=O)N(C)C[C@@H]2OCCCC[C@H](C)Oc3ccc(NC(=O)c4ccncc4)cc3C(=O)N([C@H](C)CO)C[C@H]2C)cc1 was read as rRNA inh HTS 0.8, PglD inh 1.5 and Cneo AK release -8.8.
`CCOC(=O)c1[nH]c2ccc(F)cc2c1NC(=O)CCN1CCSCC1` gave Yeast superoxide 98.1, PglD inh 0.6, Cneo AK release 3.5 and Mot1-301 SUMO -29.2.
For CN(C)CCCNC(=O)C[C@H]1CC[C@@H]2[C@@H](COc3ccc(NC(=O)c4ccccc4F)cc3C(=O)N2C)O1 the results were rRNA inh HTS 3.2, PglD inh 0.2 and Cneo AK release 0.1.
Screening CN(C)CC(=O)N1[C@H](C(=O)NC2CCC2)[C@@H](CO)[C@@H]2Cn3c(ccc(-c4ccccc4)c3=O)[C@@H]21 returned rRNA inh HTS 1.6, PglD inh -0.3 and Cneo AK release -0.7.
For CC(C)CC#Cc1ccc2c(c1)O[C@@H](CN(C)C(=O)Cc1ccccc1)[C@H](C)CN([C@H](C)CO)S2(=O)=O the results were rRNA inh HTS -6.9, PglD inh 2.5 and Cneo AK release 0.4.
Cc1cc(C(=O)N/N=C/C=C/c2ccccc2)c(C)o1 was read as Yeast superoxide 91.1, rRNA inh HTS -24.8* and Mot1-301 SUMO 71.6.
Screening CCCCOc1ccc(N2CC(C(=O)NCCc3ccc(OC)c(OC)c3)CC2=O)cc1 (stereo not given) returned Yeast superoxide 94.4, rRNA inh HTS -3.5 and Mot1-301 SUMO 908.6*.
`CCOc1ccc2nc(NCCCNS(=O)(=O)c3ccc(F)cc3)c(C#N)cc2c1` gave Yeast superoxide 123.0, rRNA inh HTS 17.4 and Mot1-301 SUMO -15.3.
COc1ccc(-n2cc(CNCCc3ncc(C)[nH]3)c(-c3ccccc3Cl)n2)cc1 was read as Yeast superoxide 92.5, rRNA inh HTS 2.5, PglD inh -1.7, Cneo AK release -3.0 and Mot1-301 SUMO -13.0.
`Nc1cccc2c(O)cccc12` gave Yeast superoxide 89.5, rRNA inh HTS -27.9* and Mot1-301 SUMO -10.1.
`CCn1nc(C)c(Br)c1-c1nc(-c2cccc(C)c2)no1` gave Yeast superoxide 77.3, rRNA inh HTS 8.8, PglD inh 0.3, Cneo AK release -0.6 and Mot1-301 SUMO 2.4.
Cc1ccc(NC(=S)c2ccncc2)cc1 was read as Yeast superoxide 113.4, rRNA inh HTS 3.7, PglD inh -3.5, Cneo AK release -13.4 and Mot1-301 SUMO 19.6.
`C[C@H](O)C#Cc1ccc([C@H]2[C@H](CO)N3CCCCN(CC4CCOCC4)C[C@@H]23)cc1` gave rRNA inh HTS 6.7, PglD inh 1.9 and Cneo AK release 97.9*.
For Cc1cc(C)c(NC(=O)CN(C)CC(=O)Nc2cccc(S(=O)(=O)N(C)c3ccccc3)c2)c(C)c1 the results were Yeast superoxide 113.0, rRNA inh HTS -9.8, PglD inh -1.1, Cneo AK release -1.8 and Mot1-301 SUMO -9.8.
`CCCCCCCCCCCCCCCC[n+]1ccc(/C=N/O)cc1` gave Yeast superoxide 107.1, rRNA inh HTS -37.1* and Mot1-301 SUMO -49.0.
Screening Cc1ccc(N2C(=O)c3ccc(C(=O)O)cc3C2=O)c(C)c1 returned Yeast superoxide 91.6 and Mot1-301 SUMO 313.2*.
`O=C(COc1ccccc1Cl)Nc1ccccc1C(=O)Nc1cccc(C(=O)O)c1` gave Yeast superoxide 107.2, rRNA inh HTS -29.4*, PglD inh -2.8, Cneo AK release -5.7 and Mot1-301 SUMO 5.0.
Screening COc1cc(CC(=O)NCC2COc3ccccc3O2)cc(OC)c1OC (stereo not given) returned Yeast superoxide 79.8, rRNA inh HTS 9.8 and Mot1-301 SUMO 3.6.
For C[C@H](CO)N1C[C@H](C)[C@H](CN(C)C(=O)Nc2cccc(Oc3ccccn3)c2)OCc2cn(nn2)CCCC1=O the results were rRNA inh HTS 3.7.
For C[C@H]1CCCCO[C@H](CN(C)S(=O)(=O)c2cn(C)cn2)[C@@H](C)CN([C@@H](C)CO)C(=O)c2cc(NS(=O)(=O)c3cn(C)cn3)ccc2O1 the results were rRNA inh HTS 1.6, PglD inh -0.3 and Cneo AK release -0.2.
